# Source: PubChem BioAssay
# The source made the active and inactive calls.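 Rule for the calls, unless noted: active = Her2 level under about 52% in both replicate screens, with viability over 70% of control (limit read from the data); inconclusive = Her2 under the limit in one screen only, or viability under 70%; inactive = Her2 level above the set limit.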
# How the values were obtained:
# [1] = Her2 expression decrease, cell viability multiplex – SKBR3 breast tumor cells, AlphaScreen, ATP viability, primary screen (AID 461); conditions: SKBR3 Her2 protein level, 18-24 h, measured here: SKBR3 viability, ATP luminescence, at 10 µM;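 for Her2 level: lower value means less Her2 protein in the cells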;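 for viability: percent of carrier control wells set as 100% viability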
# [2] = biological target: Receptor tyrosine-protein kinase erbB-2 (Homo sapiens) (UniProt P04626); experiment: as above; conditions: 18-24 h, at 10 µM, stronger effect = lower value
# [3] = reduced viability of SK-BR-3 breast cancer cells – cell-based, 24 h, human, pilot screen (AID 572;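 active = viability at or below 10% of carrier control in both of two separate runs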;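 note: compound exposure lasted between 18 and 24 h rather than exactly 24 h; 100% = carrier-treated control wells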); conditions: SK-BR-3 viability, CellTiter-Glo luminescence, at 10 µM, stronger effect = lower value
# [4] = HUVEC growth inhibition – cell-based, human, primary screen (AID 575;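 active = viability at or below 30% in both replicate assays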;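 note: 100% = median of untreated cell wells with 0.1% DMSO on each plate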); conditions: HUVEC proliferation, CellTiter-Glo luminescence, 72 h; at 10 µM; stronger effect = lower value
# In short: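 Test system: primary human umbilical vein endothelial cells; medium: endothelial basal medium with 2% FBS plus growth supplements; dosing: 10 µM compound only; times: 72 h treatment at 37 °C; signal: CTG luminescence; read-out: % viability relative to median vehicle-well signal on each plate; control set: vehicle and MePR control wells; plate: 384-well, collagen-coated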
# [5] = H69AR cell proliferation blockers – human, duplicate replicates, primary screen (AID 580;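 active = viability at or under a set limit in both replicates, limit being median viability minus 3 SD, cut at about 48% in these data, passing the limit was not always enough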;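 note: 100% = mean luminescence of untreated wells and 0% = no signal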); conditions: H69AR lung tumor cells viability, ATP luminescence, 72 h; at 10 µM; stronger effect = lower value
# [6] = MRP1 drug-resistance reversers in H69AR cells – cell-based, doxorubicin co-treatment, pilot screen (AID 601;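 active = viability loss from added drug above about 55%, and viability with drug at most 40%, in both replicates, limit read from the data, passing the limit was not always enough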); conditions: CellTiter-Glo, 72 h, at 10 µM; for differential viability (reversal): stronger effect = higher value
# [7] = yeast transport mutant growth inhibition pilot in 384-well plates, post-Golgi transport modulator project (AID 636; in the data active = inhibition above about 31%); conditions: absorbance 615 nm, about 18 h, stronger effect = higher value
# [8] = growth suppression of yeast trafficking mutant, preliminary HTS, modulators of trafficking downstream of Golgi apparatus project, 1536-format plate, OD 615 nm (AID 637; in the data active = inhibition above about 30%); conditions: yeast transport mutant growth, absorbance 615 nm, 18 h; stronger effect = higher value
# [9] = H69AR cells + 2 uM doxorubicin, measured here: viability with 2 uM doxorubicin, stronger effect = lower value
# [10] = H69AR cells, compound alone cytotoxicity
# Receptor tyrosine-protein kinase erbB-2 (Homo sapiens), sequence (P04626 whole entry, looked up): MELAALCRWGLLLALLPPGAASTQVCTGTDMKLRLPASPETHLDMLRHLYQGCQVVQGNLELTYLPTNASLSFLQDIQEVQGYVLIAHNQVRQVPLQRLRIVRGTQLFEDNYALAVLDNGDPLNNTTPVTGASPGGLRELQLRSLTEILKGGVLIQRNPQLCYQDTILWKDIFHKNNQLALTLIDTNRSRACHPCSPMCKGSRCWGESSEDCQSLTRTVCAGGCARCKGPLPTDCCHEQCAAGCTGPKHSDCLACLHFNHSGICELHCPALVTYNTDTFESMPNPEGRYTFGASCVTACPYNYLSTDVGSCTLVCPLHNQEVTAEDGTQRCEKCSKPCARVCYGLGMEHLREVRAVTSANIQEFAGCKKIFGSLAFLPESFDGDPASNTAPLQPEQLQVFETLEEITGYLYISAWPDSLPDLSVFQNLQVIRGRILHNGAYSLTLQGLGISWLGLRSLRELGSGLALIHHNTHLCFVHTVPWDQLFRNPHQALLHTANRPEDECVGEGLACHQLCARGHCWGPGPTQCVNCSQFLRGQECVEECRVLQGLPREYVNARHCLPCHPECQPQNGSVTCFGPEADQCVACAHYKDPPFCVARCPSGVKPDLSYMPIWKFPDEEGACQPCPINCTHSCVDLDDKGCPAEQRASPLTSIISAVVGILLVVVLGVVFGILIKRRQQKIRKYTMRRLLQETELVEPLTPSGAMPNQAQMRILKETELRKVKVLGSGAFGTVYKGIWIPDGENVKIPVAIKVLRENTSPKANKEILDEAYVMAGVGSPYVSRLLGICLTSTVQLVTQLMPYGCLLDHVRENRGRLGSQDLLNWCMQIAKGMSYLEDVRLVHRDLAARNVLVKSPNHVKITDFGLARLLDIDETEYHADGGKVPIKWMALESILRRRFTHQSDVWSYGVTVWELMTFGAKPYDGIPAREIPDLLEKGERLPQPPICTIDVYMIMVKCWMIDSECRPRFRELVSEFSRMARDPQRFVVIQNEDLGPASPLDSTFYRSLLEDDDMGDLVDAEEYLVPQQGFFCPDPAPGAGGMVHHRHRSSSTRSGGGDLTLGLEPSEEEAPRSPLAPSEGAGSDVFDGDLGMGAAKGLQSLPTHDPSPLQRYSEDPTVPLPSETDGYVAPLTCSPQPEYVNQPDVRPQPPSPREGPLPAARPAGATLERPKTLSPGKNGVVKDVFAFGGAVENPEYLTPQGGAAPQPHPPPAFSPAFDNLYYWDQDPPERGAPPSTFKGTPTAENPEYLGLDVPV
compound,measurement,setting,value
Cn1nc(C(=O)N2CCOCC2)c2ccccc2c1=O,viability,[1],93%
same,Her2 level,[2],114% (inactive)
same,viability,[3],93% (inactive)
same,viability,[4],88.9% (inactive)
same,viability,[5],89.3% (inactive)
same,differential viability (reversal),[6]; H69AR cells + 2 uM doxorubicin,5.89% (inactive)
same,viability,[6]; [9],83.4%
same,viability,[6]; [10],89.3%
same,inhibition,[7],-1.3% (inactive)
same,inhibition,[8],0.67% (inactive)
CC1CN(c2nc3ccccn3c(=O)c2/C=C(\C#N)S(=O)(=O)c2ccccc2)CC(C)O1 (stereo not given),viability,[1],93.5%
same,Her2 level,[2],106% (inactive)
same,viability,[3],93.5% (inactive)
same,viability,[4],96.3% (inactive)
same,viability,[5],90% (inactive)
same,differential viability (reversal),[6]; H69AR cells + 2 uM doxorubicin,59% (active)
same,viability,[6]; [9],31%
same,viability,[6]; [10],90%
same,inhibition,[7],-0.53% (inactive)
same,inhibition,[8],-14.4% (inactive)
COc1cc(C)c(N)cc1C(C)C,viability,[1],103%
same,Her2 level,[2],91% (inactive)
same,viability,[3],103% (inactive)
same,viability,[4],89.2% (inactive)
same,viability,[5],94.1% (inactive)
same,differential viability (reversal),[6]; H69AR cells + 2 uM doxorubicin,1.33% (inactive)
same,viability,[6]; [9],92.8%
same,viability,[6]; [10],94.1%
same,inhibition,[7],-2.93% (inactive)
same,inhibition,[8],-0.82% (inactive)
CC(C)CNC(=O)c1c(N)n(/N=C/c2ccccn2)c2nc3ccccc3nc12,viability,[1],88.5%
same,Her2 level,[2],92.5% (inactive)
same,viability,[3],88.5% (inactive)
same,viability,[4],80.4% (inactive)
same,viability,[5],83.9% (inactive)
same,differential viability (reversal),[6]; H69AR cells + 2 uM doxorubicin,2.92% (inactive)
same,viability,[6]; [9],81%
same,viability,[6]; [10],83.9%
same,inhibition,[7],-4.67% (inactive)
same,inhibition,[8],-1.48% (inactive)
CCS(=O)(=O)NCCc1cc2c(OC)ccc(OC)c2[nH]c1=O,viability,[1],95.5%
same,Her2 level,[2],88.5% (inactive)
same,viability,[3],95.5% (inactive)
same,viability,[4],106% (inactive)
same,viability,[5],98.8% (inactive)
same,differential viability (reversal),[6]; H69AR cells + 2 uM doxorubicin,12.1% (inactive)
same,viability,[6]; [9],86.8%
same,viability,[6]; [10],98.8%
same,inhibition,[7],-9.45% (inactive)
same,inhibition,[8],0.48% (inactive)
CCOC(=O)c1c(NC(=O)c2ccn(CC)n2)sc2c1CCCC2,viability,[1],88%
same,Her2 level,[2],70% (inactive)
same,viability,[3],88% (inactive)
same,viability,[4],75.5% (inactive)
same,viability,[5],77.2% (inactive)
same,differential viability (reversal),[6]; H69AR cells + 2 uM doxorubicin,-15% (inactive)
same,viability,[6]; [9],92.2%
same,viability,[6]; [10],77.2%
same,inhibition,[7],-4.74% (inactive)
same,inhibition,[8],1.67% (inactive)
COc1cccc(-c2cc(C(=O)NCc3ccc(Cl)cc3)no2)c1,viability,[1],84%
same,Her2 level,[2],94% (inactive)
same,viability,[3],84% (inactive)
same,viability,[4],97% (inactive)
same,viability,[5],89.3% (inactive)
same,differential viability (reversal),[6]; H69AR cells + 2 uM doxorubicin,5.11% (inactive)
same,viability,[6]; [9],84.2%
same,viability,[6]; [10],89.3%
same,inhibition,[7],-6.62% (inactive)
same,inhibition,[8],0.82% (inactive)
CCOC(=O)C1=C(C)NC(C)=C(C(=O)OCC)C1c1cc(N)ccc1OC(F)F,viability,[1],78.5%
same,Her2 level,[2],108% (inactive)
same,viability,[3],78.5% (inactive)
same,viability,[4],76.6% (inactive)
same,viability,[5],111% (inactive)
same,differential viability (reversal),[6]; H69AR cells + 2 uM doxorubicin,4.41% (inactive)
same,viability,[6]; [9],106%
same,viability,[6]; [10],111%
same,inhibition,[7],0.91% (inactive)
same,inhibition,[8],-7.21% (inactive)
CCOC(=O)C1CCCN(CCC(C)c2ccccc2)C1 (stereo not given),viability,[1],94%
same,Her2 level,[2],84.5% (inactive)
same,viability,[3],94% (inactive)
same,viability,[4],106% (inactive)
same,viability,[5],95.7% (inactive)
same,differential viability (reversal),[6]; H69AR cells + 2 uM doxorubicin,11.3% (inactive)
same,viability,[6]; [9],84.3%
same,viability,[6]; [10],95.7%
same,inhibition,[7],-6.8% (inactive)
same,inhibition,[8],4.1% (inactive)
Cc1cc(=O)n(-c2ccc3ccccc3n2)[nH]1,viability,[1],105%
same,Her2 level,[2],101% (inactive)
same,viability,[3],105% (inactive)
same,viability,[4],53.6% (inactive)
same,viability,[5],73.4% (inactive)
same,differential viability (reversal),[6]; H69AR cells + 2 uM doxorubicin,-2.73% (inactive)
same,viability,[6]; [9],76.2%
same,viability,[6]; [10],73.4%
same,inhibition,[7],-5.73% (inactive)
same,inhibition,[8],11.1% (inactive)
CN(C)C(CN1C(=O)C2CC=CCC2C1=O)c1cn(C)c2ccccc12 (stereo not given),viability,[1],104%
same,Her2 level,[2],85.5% (inactive)
same,viability,[3],104% (inactive)
same,viability,[4],89.9% (inactive)
same,viability,[5],95.4% (inactive)
same,differential viability (reversal),[6]; H69AR cells + 2 uM doxorubicin,6.72% (inactive)
same,viability,[6]; [9],88.7%
same,viability,[6]; [10],95.4%
same,inhibition,[7],-6.71% (inactive)
same,inhibition,[8],-1.59% (inactive)
CC(C)(C)Nc1nc(OCC(F)(F)F)nc(OCC(F)(F)F)n1,viability,[1],108%
same,Her2 level,[2],89% (inactive)
same,viability,[3],108% (inactive)
same,viability,[4],98.8% (inactive)
same,viability,[5],89.1% (inactive)
same,differential viability (reversal),[6]; H69AR cells + 2 uM doxorubicin,-0.98% (inactive)
same,viability,[6]; [9],90.1%
same,viability,[6]; [10],89.1%
same,inhibition,[7],-5.26% (inactive)
same,inhibition,[8],-10.6% (inactive)
Cc1ccc(-c2noc(-c3ccccc3C(=O)NCC3CCCO3)n2)cc1 (stereo not given),viability,[1],91%
same,Her2 level,[2],107% (inactive)
same,viability,[3],91% (inactive)
same,viability,[4],100% (inactive)
same,viability,[5],100% (inactive)
same,differential viability (reversal),[6]; H69AR cells + 2 uM doxorubicin,5.99% (inactive)
same,viability,[6]; [9],94.4%
same,viability,[6]; [10],100%
same,inhibition,[7],-0.13% (inactive)
same,inhibition,[8],-3.97% (inactive)
CCOC(=O)C1=C(C)Nc2ncnn2C1c1cc(OC)ccc1OC (stereo not given),viability,[1],92.5%
same,Her2 level,[2],84.5% (inactive)
same,viability,[3],92.5% (inactive)
same,viability,[4],84.6% (inactive)
same,viability,[5],81.8% (inactive)
same,differential viability (reversal),[6]; H69AR cells + 2 uM doxorubicin,0.51% (inactive)
same,viability,[6]; [9],81.3%
same,viability,[6]; [10],81.8%
same,inhibition,[7],-6.22% (inactive)
same,inhibition,[8],1.17% (inactive)
